Measured values: ChEMBL document CHEMBL5696442, “Discovery of type II inhibitors of TGFβ-activated kinase 1 (TAK1) and mitogen-activated protein kinase kinase kinase kinase 2 (MAP4K2)” (J Med Chem, 2015)

How the values were obtained:
[1] = target: Mitogen-activated protein kinase 14 (Homo sapiens, UniProt Q16539); experiment: Inhibition of p38 alpha in human Huh-7 cell lysate at 1 uM by KiNativ Profiling analysis relative to control; format: subcellular
[2] = target: Calcium/calmodulin-dependent protein kinase kinase 2 (Homo sapiens) (UniProt Q96RR4); experiment: Inhibition of CaMKK2 Lys2 labeling site in human A-375 cells at 5 uM by KiNativ Profiling analysis relative to control; format: cell-based
Summary of the method: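 Live A375 melanoma cells were treated with compound at 5 or 0.5 μM. The cells were then lysed, and the lysates were labeled with a lysine-reactive ATP or ADP-biotin acyl probe (KiNativ). Inhibition is the compound's protection of each kinase labeling-site peptide from probe labeling, relative to untreated control.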

[3] = target: Ribosomal protein S6 kinase alpha-3 (Homo sapiens) (UniProt P51812); experiment: Inhibition of RSK2 domain2 Protein Kinase Domain in human A-375 cells at 5 uM by KiNativ Profiling analysis relative to control; format: cell-based
Ribosomal protein S6 kinase alpha-3 (Homo sapiens), sequence (P51812 whole entry, the tested form may be a part): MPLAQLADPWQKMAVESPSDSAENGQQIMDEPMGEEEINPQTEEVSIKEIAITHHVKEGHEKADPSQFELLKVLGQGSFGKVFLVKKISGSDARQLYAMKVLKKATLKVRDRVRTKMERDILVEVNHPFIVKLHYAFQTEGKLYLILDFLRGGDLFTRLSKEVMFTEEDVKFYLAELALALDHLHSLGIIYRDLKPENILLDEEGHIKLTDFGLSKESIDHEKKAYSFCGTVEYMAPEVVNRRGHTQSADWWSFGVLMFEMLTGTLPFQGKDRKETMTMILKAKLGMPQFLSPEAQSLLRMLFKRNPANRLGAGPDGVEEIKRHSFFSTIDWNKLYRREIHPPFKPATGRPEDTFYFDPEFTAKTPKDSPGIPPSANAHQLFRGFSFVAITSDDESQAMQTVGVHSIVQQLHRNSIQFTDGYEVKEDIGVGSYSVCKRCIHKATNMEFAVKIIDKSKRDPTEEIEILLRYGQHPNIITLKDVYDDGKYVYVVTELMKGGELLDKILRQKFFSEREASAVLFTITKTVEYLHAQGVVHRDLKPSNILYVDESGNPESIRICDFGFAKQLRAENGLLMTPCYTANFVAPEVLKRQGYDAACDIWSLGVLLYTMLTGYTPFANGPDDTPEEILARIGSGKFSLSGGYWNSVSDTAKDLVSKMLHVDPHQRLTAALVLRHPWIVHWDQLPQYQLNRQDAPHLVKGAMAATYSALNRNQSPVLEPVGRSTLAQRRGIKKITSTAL
Summary of the method: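 Live A375 melanoma cells treated with compound at 5 or 0.5 μM, then lysed. Lysate kinases were labeled with a lysine-reactive ATP or ADP-biotin probe. Inhibition was read as protection of labeling sites from the probe.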

[4] = target: Mitogen-activated protein kinase 8 (Homo sapiens, UniProt P45983); experiment: Inhibition of JNK1 Lys2 labeling site in human A-375 cells at 0.5 uM by KiNativ Profiling analysis relative to control; format: cell-based
Mitogen-activated protein kinase 8, sequence (P45983 whole entry): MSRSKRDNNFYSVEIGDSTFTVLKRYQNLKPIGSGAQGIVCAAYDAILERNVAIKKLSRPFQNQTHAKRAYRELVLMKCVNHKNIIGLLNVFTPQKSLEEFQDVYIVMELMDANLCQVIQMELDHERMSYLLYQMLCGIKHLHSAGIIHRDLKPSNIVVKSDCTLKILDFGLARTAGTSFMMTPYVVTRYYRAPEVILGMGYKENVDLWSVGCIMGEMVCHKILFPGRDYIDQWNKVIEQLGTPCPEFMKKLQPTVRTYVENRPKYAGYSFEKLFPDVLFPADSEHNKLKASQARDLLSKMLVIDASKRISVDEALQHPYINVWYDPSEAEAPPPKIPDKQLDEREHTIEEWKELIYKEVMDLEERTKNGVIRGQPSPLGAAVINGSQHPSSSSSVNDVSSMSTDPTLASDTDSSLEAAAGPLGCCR

[5] = target: Mitogen-activated protein kinase 10 (Homo sapiens, UniProt P53779); experiment: Inhibition of JNK3 (unknown origin) Lys2 labeling site by KiNativ Profiling analysis
[6] = target: Serine/threonine-protein kinase 25 (Homo sapiens) (UniProt O00506); experiment: Inhibition of YSK1 ACT labeling site in human A-375 cells at 5 uM by KiNativ Profiling analysis relative to control; format: cell-based
Serine/threonine-protein kinase 25 (Homo sapiens), sequence (O00506 whole entry, looked up): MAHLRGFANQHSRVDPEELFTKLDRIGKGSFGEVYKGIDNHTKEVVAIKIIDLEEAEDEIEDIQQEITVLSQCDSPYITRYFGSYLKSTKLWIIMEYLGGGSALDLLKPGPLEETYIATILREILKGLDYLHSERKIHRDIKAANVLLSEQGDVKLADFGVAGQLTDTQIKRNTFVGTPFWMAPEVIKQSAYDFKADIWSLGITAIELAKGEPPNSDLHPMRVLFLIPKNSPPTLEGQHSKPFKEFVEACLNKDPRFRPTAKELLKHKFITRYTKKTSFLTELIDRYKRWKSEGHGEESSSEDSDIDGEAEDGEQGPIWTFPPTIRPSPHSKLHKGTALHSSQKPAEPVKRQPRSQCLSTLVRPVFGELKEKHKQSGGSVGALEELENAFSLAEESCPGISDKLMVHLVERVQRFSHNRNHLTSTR

[7] = target: Cyclin-dependent kinase 18 (Homo sapiens) (UniProt Q07002); experiment: Inhibition of PCTAIRE3 Lys1 labeling site harbouringSKLTENLVALKEIR in human A-375 cells at 0.05 uM by KiNativ Profiling analysis relative to control; format: cell-based
[8] = target: Tyrosine-protein kinase Lyn (Homo sapiens, UniProt P07948); experiment: Inhibition of LYN (unknown origin) Lys1 labeling site by KiNativ Profiling analysis
[9] = target: Phosphatidylinositol 3-kinase catalytic subunit type 3 (Homo sapiens) (UniProt Q8NEB9); experiment: Inhibition of PIK3C3 ATP labeling site in human A-375 cells at 0.05 uM by KiNativ Profiling analysis relative to control; format: cell-based
Phosphatidylinositol 3-kinase catalytic subunit type 3 (Homo sapiens), sequence (Q8NEB9 whole entry, the tested form may be a part): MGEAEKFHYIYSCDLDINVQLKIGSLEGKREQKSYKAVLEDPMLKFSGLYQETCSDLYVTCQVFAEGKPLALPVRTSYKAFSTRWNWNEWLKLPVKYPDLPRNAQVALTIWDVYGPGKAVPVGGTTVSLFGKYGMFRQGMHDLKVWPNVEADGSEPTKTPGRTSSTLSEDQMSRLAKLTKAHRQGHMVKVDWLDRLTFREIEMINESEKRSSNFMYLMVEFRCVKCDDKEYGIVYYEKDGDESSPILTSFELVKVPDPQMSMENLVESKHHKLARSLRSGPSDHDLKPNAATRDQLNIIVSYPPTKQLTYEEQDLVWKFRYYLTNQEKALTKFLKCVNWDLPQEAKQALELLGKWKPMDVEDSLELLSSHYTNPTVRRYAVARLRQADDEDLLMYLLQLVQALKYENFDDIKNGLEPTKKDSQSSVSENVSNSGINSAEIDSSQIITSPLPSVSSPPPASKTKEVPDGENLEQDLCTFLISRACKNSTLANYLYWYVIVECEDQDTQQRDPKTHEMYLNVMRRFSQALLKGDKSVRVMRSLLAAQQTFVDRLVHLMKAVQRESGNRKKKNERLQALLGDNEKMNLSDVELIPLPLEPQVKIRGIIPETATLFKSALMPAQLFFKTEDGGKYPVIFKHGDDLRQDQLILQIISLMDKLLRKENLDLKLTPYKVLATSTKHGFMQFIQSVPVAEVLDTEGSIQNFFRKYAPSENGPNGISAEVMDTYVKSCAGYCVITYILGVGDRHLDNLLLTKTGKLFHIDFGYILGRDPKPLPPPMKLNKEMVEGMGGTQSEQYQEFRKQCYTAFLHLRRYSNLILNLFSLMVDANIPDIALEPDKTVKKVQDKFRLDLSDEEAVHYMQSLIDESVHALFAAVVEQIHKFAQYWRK

Ephrin type-B receptor 4 = Ephrin type-B receptor 4 (Homo sapiens, UniProt P54760); experiment: Inhibition of EphB4 (unknown origin) ACT labeling site by KiNativ Profiling analysis
[10] = target: Phosphatidylinositol 3-kinase catalytic subunit type 3 (Homo sapiens) (UniProt Q8NEB9); experiment: Inhibition of PIK3C3 ATP labeling site in human A-375 cells at 0.5 uM by KiNativ Profiling analysis relative to control; format: cell-based
[11] = target: Ribosomal protein S6 kinase alpha-3 (Homo sapiens) (UniProt P51812); experiment: Inhibition of RSK2 domain2 Lys2 labeling site in human A-375 cells at 0.05 uM by KiNativ Profiling analysis relative to control; format: cell-based
[12] = target: Tyrosine-protein kinase Fyn (Homo sapiens) (UniProt P06241); experiment: Inhibition of FYN ACT labeling site in human A-375 cells at 5 uM by KiNativ Profiling analysis relative to control; format: cell-based
[13] = target: Serine/threonine-protein kinase WNK2 (Homo sapiens) (UniProt Q9Y3S1); experiment: Inhibition of Wnk2 Lys2 labeling site in human A-375 cells at 0.05 uM by KiNativ Profiling analysis relative to control; format: cell-based
Serine/threonine-protein kinase WNK2 (Homo sapiens), sequence (Q9Y3S1 whole entry): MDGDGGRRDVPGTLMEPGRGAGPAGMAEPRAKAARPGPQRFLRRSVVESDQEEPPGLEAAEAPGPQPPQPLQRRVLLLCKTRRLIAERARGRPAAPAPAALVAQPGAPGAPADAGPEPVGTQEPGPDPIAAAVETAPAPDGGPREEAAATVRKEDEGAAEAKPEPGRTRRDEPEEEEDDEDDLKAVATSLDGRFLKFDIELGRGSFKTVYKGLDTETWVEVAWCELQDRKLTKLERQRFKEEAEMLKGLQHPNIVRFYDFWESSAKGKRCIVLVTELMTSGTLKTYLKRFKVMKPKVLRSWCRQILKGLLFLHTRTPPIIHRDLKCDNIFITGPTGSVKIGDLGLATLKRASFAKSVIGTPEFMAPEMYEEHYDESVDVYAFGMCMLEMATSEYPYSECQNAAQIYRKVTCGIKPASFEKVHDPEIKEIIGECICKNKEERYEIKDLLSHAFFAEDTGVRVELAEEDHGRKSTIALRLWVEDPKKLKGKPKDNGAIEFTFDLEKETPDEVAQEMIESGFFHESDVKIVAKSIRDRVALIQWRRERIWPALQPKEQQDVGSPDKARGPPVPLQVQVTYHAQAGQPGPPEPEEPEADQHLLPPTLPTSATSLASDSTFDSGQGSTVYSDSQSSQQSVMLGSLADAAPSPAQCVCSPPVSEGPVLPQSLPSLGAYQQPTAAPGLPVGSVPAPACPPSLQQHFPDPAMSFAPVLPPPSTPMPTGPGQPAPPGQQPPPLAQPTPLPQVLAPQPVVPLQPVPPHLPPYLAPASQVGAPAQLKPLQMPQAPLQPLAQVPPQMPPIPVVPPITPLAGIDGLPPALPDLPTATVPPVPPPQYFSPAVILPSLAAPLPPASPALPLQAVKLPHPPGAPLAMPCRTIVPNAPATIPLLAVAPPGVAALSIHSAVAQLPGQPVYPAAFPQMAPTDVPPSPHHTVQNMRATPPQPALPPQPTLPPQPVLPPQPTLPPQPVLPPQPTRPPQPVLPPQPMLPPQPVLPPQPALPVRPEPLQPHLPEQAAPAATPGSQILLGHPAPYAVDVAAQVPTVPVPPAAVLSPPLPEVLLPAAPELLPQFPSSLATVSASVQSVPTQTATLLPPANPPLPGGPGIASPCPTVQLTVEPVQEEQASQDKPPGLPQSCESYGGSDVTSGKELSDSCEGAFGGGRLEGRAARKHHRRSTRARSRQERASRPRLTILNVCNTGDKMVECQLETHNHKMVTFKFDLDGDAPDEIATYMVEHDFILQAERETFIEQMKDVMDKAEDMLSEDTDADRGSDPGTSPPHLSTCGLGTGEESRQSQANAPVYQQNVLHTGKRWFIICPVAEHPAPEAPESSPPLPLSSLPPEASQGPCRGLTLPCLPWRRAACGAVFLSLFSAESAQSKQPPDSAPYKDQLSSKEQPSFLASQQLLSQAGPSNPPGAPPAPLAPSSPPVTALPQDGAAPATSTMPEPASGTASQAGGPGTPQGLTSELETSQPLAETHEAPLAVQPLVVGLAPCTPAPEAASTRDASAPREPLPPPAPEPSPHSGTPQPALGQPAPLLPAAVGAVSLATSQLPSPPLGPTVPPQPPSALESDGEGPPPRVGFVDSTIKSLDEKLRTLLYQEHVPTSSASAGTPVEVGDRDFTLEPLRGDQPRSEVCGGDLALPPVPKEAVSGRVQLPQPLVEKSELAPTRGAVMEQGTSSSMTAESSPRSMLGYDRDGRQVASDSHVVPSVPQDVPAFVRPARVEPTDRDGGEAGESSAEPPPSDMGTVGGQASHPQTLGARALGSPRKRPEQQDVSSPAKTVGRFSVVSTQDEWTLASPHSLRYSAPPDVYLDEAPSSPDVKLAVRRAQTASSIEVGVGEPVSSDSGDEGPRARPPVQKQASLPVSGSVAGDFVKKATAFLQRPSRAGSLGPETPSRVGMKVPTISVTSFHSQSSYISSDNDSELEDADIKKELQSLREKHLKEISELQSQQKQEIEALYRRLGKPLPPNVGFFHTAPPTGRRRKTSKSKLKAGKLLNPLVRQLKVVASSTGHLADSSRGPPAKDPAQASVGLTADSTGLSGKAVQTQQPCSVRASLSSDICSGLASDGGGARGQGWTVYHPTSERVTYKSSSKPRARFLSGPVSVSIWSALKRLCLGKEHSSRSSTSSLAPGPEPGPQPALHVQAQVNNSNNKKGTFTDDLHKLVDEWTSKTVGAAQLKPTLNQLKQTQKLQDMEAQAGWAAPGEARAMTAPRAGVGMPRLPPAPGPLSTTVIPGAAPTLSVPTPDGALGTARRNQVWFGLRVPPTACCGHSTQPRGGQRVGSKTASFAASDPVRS

[14] = target: Serine/threonine-protein kinase/endoribonuclease IRE1 (Homo sapiens) (UniProt O75460); experiment: Inhibition of IRE1 Lys2 labeling site in human A-375 cells at 0.5 uM by KiNativ Profiling analysis relative to control; format: cell-based
[15] = target: TRAF2 and NCK-interacting protein kinase (Homo sapiens) (UniProt Q9UKE5); experiment: Inhibition of ZC2 Lys2 labeling site in human A-375 cells at 0.5 uM by KiNativ Profiling analysis relative to control; format: cell-based
[16] = target: Phosphatidylinositol 4,5-bisphosphate 3-kinase catalytic subunit beta isoform (Homo sapiens) (UniProt P42338); experiment: Inhibition of PIK3CB ATP labeling site in human A-375 cells at 0.5 uM by KiNativ Profiling analysis relative to control; format: cell-based
[17] = target: Misshapen-like kinase 1 (Homo sapiens) (UniProt Q8N4C8); experiment: Inhibition of ZC3/MINK Lys2 labeling site in human A-375 cells at 0.5 uM by KiNativ Profiling analysis relative to control; format: cell-based
[18] = target: T1, Serine/threonine-protein kinase greatwall (Homo sapiens) (UniProt Q96GX5); experiment: Inhibition of MASTL ATP Loop labeling site in human A-375 cells at 0.5 uM by KiNativ Profiling analysis relative to control; format: cell-based
T1 sequence (whole entry): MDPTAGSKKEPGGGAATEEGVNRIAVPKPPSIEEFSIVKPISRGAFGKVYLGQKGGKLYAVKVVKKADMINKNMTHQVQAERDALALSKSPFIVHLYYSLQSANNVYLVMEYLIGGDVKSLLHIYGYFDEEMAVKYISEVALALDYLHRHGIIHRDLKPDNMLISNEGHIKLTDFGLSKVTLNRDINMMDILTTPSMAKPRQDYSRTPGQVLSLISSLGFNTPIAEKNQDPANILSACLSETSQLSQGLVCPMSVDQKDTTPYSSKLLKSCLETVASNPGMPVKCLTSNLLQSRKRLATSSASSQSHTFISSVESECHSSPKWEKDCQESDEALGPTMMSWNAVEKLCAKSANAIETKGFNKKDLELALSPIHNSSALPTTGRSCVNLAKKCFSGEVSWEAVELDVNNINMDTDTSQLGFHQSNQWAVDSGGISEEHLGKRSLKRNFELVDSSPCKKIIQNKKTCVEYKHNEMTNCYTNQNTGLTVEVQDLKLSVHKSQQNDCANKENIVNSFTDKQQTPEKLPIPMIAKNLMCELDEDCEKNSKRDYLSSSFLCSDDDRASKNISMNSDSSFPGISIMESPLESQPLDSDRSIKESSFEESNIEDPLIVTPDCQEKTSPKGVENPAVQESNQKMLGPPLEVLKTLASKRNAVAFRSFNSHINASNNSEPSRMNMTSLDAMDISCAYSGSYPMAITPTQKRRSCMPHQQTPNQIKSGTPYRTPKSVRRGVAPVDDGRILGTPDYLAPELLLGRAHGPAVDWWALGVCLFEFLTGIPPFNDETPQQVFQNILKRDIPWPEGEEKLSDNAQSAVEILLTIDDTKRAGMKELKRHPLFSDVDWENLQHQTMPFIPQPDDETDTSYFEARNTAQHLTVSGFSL

[19] = Inhibition of KHS1 Lys1 labeling site in human A-375 cells at 0.05 uM by KiNativ Profiling analysis relative to control; details: condition cancer

Row | Compound | inhibition [1] | inhibition [2] | inhibition [3] | inhibition [4] | IC50 [5] | inhibition [6] | inhibition [7] | IC50 [8] | inhibition [9] | IC50 (Ephrin type-B receptor 4) | inhibition [10] | inhibition [11] | inhibition [12] | inhibition [13] | inhibition [14] | inhibition [15] | inhibition [16] | inhibition [17] | inhibition [18] | inhibition at 0.05 µM [19]
1 | CNc1cc(Oc2cc(C(=O)Nc3cc(N4CCN(C)CC4)cc(C(F)(F)F)c3)ccc2C)ncn1 | 27.1% | – | – | – | – | – | – | – | – | – | – | – | – | – | – | – | – | – | – | –
2 | CCN1CCN(Cc2ccc(NC(=O)c3ccc(C)c(Oc4ccnc5[nH]ccc45)c3)cc2C(F)(F)F)CC1 | – | 34.8% | 0.4% | 73.7% | > 10000 nM | 35.1% | 2.5% | 12.9 nM | 33.3% | 999 nM | 36.8% | 2.2% | 89.6% | -3.5% | 4.5% | 70.8% | 8.8% | 70.8% | 11.4% | 14.9%
3 | CNc1cc(Oc2cc(C(=O)Nc3cc(-n4cnc(C)c4)cc(C(F)(F)F)c3)ccc2C)ncn1 | 13.4% | – | – | – | – | – | – | – | – | – | – | – | – | – | – | – | – | – | – | –
4 | CCN1CCN(Cc2ccc(NC(=O)c3ccc(C)c(/C=C/c4cnc5[nH]ccc5c4OC)c3)cc2C(F)(F)F)CC1 | – | 3.9% | 33.3% | 40.6% | > 10000 nM | 13.7% | 8.5% | 29.5 nM | 38.2% | 54 nM | 51.6% | 0.3% | > 99% | 7.1% | -9.6% | 48.1% | 37.6% | 48.1% | 0.2% | 29.4%
